Screens as filed in PubChem.
CAL PDZ FP-1 = blocks peptide binding to human CAL PDZ domain; Q9HD26; purified CAL PDZ, TMR-peptide fluorescence polarization, 1 h; inhibition, % at 20 µM; hit rate 0.02% among 330,000;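 active = highest replicate inhibition of at least 40%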
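Material: tagged CAL PDZ domain; buffer or medium: 25 mM sodium phosphate pH 7.4, 150 mM NaCl, TCEP, IgG, Thesit; compound dosing: single point, 20 µM; schedule: 1 h incubation at room temperature before polarization reading; measured by: FP readout, S and P plane fluorescence; read-out basis: percent inhibition from loss of millipolarization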
SR-BI DiI inh = inhibitors of mouse SR-BI mediated HDL lipid uptake; AID 488896; ldlA[mSR-BI] CHO cells, DiI-HDL uptake fluorescence, 3 h; inhibition, % at 12.5 µM; hit rate 0.96% among 320,000;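 active = mean replicate inhibition of at least 70% and a set share of replicates each scoring 70 or more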
Target sequence (Q61009 whole entry, looked up): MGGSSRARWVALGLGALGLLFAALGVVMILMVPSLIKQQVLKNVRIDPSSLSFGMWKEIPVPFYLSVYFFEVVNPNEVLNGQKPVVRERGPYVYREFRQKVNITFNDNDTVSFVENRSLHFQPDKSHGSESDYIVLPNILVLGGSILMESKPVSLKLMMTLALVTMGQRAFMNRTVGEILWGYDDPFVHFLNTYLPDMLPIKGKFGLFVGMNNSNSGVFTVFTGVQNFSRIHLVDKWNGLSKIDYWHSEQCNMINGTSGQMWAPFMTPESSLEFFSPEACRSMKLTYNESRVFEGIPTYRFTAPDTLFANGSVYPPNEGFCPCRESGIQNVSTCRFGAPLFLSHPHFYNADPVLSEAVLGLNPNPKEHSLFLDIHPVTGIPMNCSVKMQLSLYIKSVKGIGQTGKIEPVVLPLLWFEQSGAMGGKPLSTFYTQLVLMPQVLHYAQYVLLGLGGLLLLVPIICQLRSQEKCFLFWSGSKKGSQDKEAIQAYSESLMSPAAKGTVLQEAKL
CAL PDZ FP-2 = blocks peptide binding to the human CAL PDZ domain. AID 602252. Q9HD26. purified CAL PDZ, TMR-peptide fluorescence polarization, 1 h. hit rate 0.92% among 300,000. inhibition, % at 24.9 µM;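 active = mean inhibition of at least 30% with at least half of replicates also reaching 30%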
ATG4B inh = blocks human ATG4B protease cleavage of LC3 substrate. Q9Y4P1. ATG4B cleavage of LC3-PLA2, NBD-HPC fluorescence, 1 h. inhibition, % at 8.33 µM. hit rate 0.51% among 340,000; in the data active = inhibition above about 40%
SR-BI DiI-HDL act = enhances SR-BI lipid uptake from DiI-HDL; CHO ldlA[mSR-BI] cells, DiI-HDL uptake fluorescence, 3 h; 100 = double the neutral-control signal; activation, % at 12.5 µM; hit rate 0.096% among 320,000; AID 504775;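 active = mean replicate activation of at least 60% and every replicate at or above 60%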
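Test system: SR-BI-overexpressing, LDLR-lacking CHO cells. Measured by: DiI fluorescence, bottom read. Medium: Ham's F12 with 0.5% BSA, HEPES 25 mM, pH 7.4. Timing: 3 h uptake period with compound, 37 °C.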
Numbers stand for hits; 0 = inactive; - = no result given; + = active, no number. Hits are enriched below; roughly 2.3% of the tested compounds scored in any of these assays.

SMILES	CAL PDZ FP-1	SR-BI DiI inh	CAL PDZ FP-2	ATG4B inh	SR-BI DiI-HDL act
c1ccc(NC2=NCCCCS2)cc1	0	0	0	0	0
NC(=O)C1c2ccccc2Oc2ccccc21	-	0	75	0	0
N#Cc1c(NC(=O)/C=C/c2ccco2)sc2c1CCCC2	0	80	0	0	0
COc1ccc(-c2nc3ccccc3o2)cc1OC	44	0	0	0	0
CCNC(=S)N(CCc1ccc(OC)c(OC)c1)Cc1cc2cc(OC)ccc2[nH]c1=O	0	0	56.5	0	0
C1CCCC(NC2=NCCO2)CCC1	0	0	59	0	0
COc1cc(/C=N/N2CCN(C3c4ccccc4-c4ccccc43)CC2)ccc1O	0	0	0	0	0
COc1cc([N+](=O)[O-])ccc1NC(=O)Nc1ccc2c(c1)OCCO2	0	97	0	0	0
Cc1cccc(NC(=O)CCS(=O)(=O)c2cccc3nsnc23)c1C	0	0	0	0	70
CC1CC(C)C(=NNC(N)=O)C(C(O)CC2CCC(=O)NC2=O)C1 (stereo not given)	0	0	51	0	0
Cc1cc(C)n(-c2cccc(C(=O)O)c2)n1	0	0	0	0	0
Cc1nc2ccc(NC(=O)c3cccnc3)cc2s1	0	0	0	0	0
Cc1nn(-c2ccccc2)c(N2CCCC2)c1/C=N/Nc1ccc(S(=O)(=O)Nc2ccccc2)cc1[N+](=O)[O-]	0	125	0	0	0
CCn1nc(C(=O)Nc2cc(Cl)ccc2-n2cncn2)c2ccccc2c1=O	0	0	58	0	0
Cc1nnc(SCC2=C(C(=O)O)N3C(=O)C(NC(=O)COc4ccccc4)C3SC2)s1 (stereo not given)	0	0	-	0	0
CCn1c(NC(=O)c2cccc(Cn3cc(Cl)cn3)c2)nc2ccccc21	0	93	-	0	0
CC(=O)CSc1nc2c(c(=O)[nH]c(=O)n2C)n1Cc1cccc(Br)c1	0	0	57	0	0
CN(C(=O)COC(=O)c1nc(Cl)c(Cl)c(Cl)c1Cl)C1CCS(=O)(=O)C1 (stereo not given)	0	0	0	0	0
CCC(=NNC(=O)c1ccc2c(c1)nc(C)n2CC)c1cc(F)ccc1O	0	114	0	0	0
O=C(CN(C(=O)CNC(=O)c1ccco1)c1cccc(F)c1)NC1CCCCC1	0	0	0	0	0
COc1ccc(NC(=O)C(F)(F)F)cc1OC	0	78	0	0	0
O=C(CCN1C(=O)/C(=C/c2cccs2)SC1=S)N1CCCCC1	0	0	85.4	0	0
Cc1nnc2sc(SCC(=O)Nc3ccc(Cl)cc3)nn2c1=O	0	0	37	0	0
COc1ccc(COC(=O)C2CC(=O)N(Cc3ccccc3)C2)cc1 (stereo not given)	0	0	+	0	0
CCN1/C(=C/c2ccc3cccc(C)c3[n+]2CC)Sc2ccccc21	0	0	-	0	0
SMILES	CAL PDZ FP-1	SR-BI DiI inh	CAL PDZ FP-2	ATG4B inh	SR-BI DiI-HDL act
COC(=O)Cc1c(O)ccn(Cc2ccccc2OC)c1=O	0	0	46.6	0	0
NC(=O)c1ccsc1NC(=O)CCS(=O)(=O)c1ccc(Cl)cc1	0	0	0	0	0
Cc1c(C)n(C)c2ccc(C(=O)Nc3cccc4ccccc34)cc12	0	81	-	0	0
COc1cc([N+](=O)[O-])ccc1NC(=O)/C=C/C(=O)O	0	0	71	0	0
CC(=O)NC(Cc1cccc(C)c1)C(=O)NC1CCN(S(=O)(=O)c2ccccc2)CC1 (stereo not given)	0	0	49	0	0
CC(C)(C)c1ccc(C(=O)NNc2ncccc2-n2cccc2)cc1	0	0	169.5	0	0
CCN1CCN(C(c2ccccc2)c2nnnn2Cc2ccccc2)CC1 (stereo not given)	0	0	0	0	0
Cc1cccc(NC(=O)c2ccc([N+](=O)[O-])s2)c1C	0	0	47	0	0
CCN(CC(=O)Nc1ccc(NC(C)=O)cc1)C(=O)CN1C(=O)C2CCCCC2C1=O (stereo not given)	0	0	0	0	0
O=S(=O)(c1ccccc1)N(CC(O)COc1ccccc1)c1ccccc1 (stereo not given)	0	0	57	0	0
CCc1cccc(NC(=O)CCNS(=O)(=O)c2ccc3[nH]c(=O)oc3c2)c1	0	0	40	0	0
COc1ccccc1N(CC(=O)NC1CCCCC1)C(=O)CCC(=O)Nc1nccs1	0	0	0	0	0
O=C(CN1CCN(c2cnn(-c3ccccc3)c(=O)c2Cl)CC1)NC1CCS(=O)(=O)C1 (stereo not given)	0	0	0	0	0
Oc1ccc(/C=N/N2CCN(c3ccccn3)CC2)cc1	0	-	0	0	-
CCn1c(=O)cc(SCC(=O)NCCCN2CCN(c3ccc(F)cc3)CC2)c2ccccc21	0	0	-	0	0
COc1ccccc1NC(=O)C1CC(C)OC1=O (stereo not given)	0	0	-	0	0
CCc1ccccc1NC(=S)NCC1CCN(c2ccc(OC)cc2)C1 (stereo not given)	0	-	0	0	-
Cc1cc(N)n(-c2ccc(S(=O)(=O)N3CCOCC3)cc2[N+](=O)[O-])n1	0	-	0	0	-
CCOC(=O)C1=CN(Cc2ccco2)S(=O)(=O)N(CC)C1c1ccc(C(F)(F)F)cc1 (stereo not given)	0	0	79	0	0
NNC(=O)c1cc(C23CC4CC(CC(C4)C2)C3)nc2ccccc12	0	88.8	0	0	0
Cc1nn(CC(=O)N(C)C2CCS(=O)(=O)C2)c(C)c1S(=O)(=O)N(C)C (stereo not given)	0	0	0	0	0
CCOC(=O)C1CCN(c2c(NCCN(CC)c3ccccc3)c(=O)c2=O)CC1	0	0	54	0	0
COc1cc(-c2nc(-c3ccc(NC(=O)c4ccc(Br)o4)cc3)no2)cc(OC)c1OC	0	0	0	0	0
